Experimental data reported in ChEMBL document CHEMBL1144910, “S-acyl-2-thioethyl aryl phosphotriester derivatives of AZT: synthesis, antiviral activity, and stability study” (J Med Chem, 2003).

Experiments:
MT4 [1] = test: Effective concentration required to inhibit the replication of HIV-1 by 50% in MT-4 cells; format: functional, cell-based; settings: Homo sapiens
How it was run: (§1)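 Cells infected with HIV-1; EC50 is the concentration inhibiting viral replication by 50%. Values are averages of at least three separate experiments, with variation below ±10%.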

CEM-SS [2] = test: Cytotoxic concentration required to reduce the viability […] by 50% in CEM-SS cells; format: functional; settings: Homo sapiens
How it was run: (§2)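 Viability measured in uninfected cells of each line; CC50 is the concentration reducing viability by 50%. Values are averages of at least three separate experiments, with variation under standard operating procedures below ±10%.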

CCRF-CEM [3] = test: Cytotoxic concentration required to reduce the viability […] by 50% in CEM/TK cells; format: functional; settings: Homo sapiens; how it was run: as §2
CEM-SS [4] = test: Effective concentration required to inhibit the replication of HIV-1 by 50% in CEM-SS cells; format: functional, cell-based; settings: Homo sapiens; how it was run: as §1
[5] = In vitro Apparent partition coefficients of mixed aryl phosphodiester was determined; format: physicochemical; settings: octanol/water
How it was run: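 Apparent log P by an adapted shake-flask method, partitioning between 1-octanol and 0.02 M potassium phosphate buffer at pH 7.2. Each compound was run in triplicate.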

CCRF-CEM [6] = test: Effective concentration required to inhibit the replication of HIV-1 by 50% in CEM/TK cells; format: functional, cell-based; settings: Homo sapiens; how it was run: as §1
MT4 [7] = test: Cytotoxic concentration required to reduce the viability […] by 50% MT-4 cells; format: functional; settings: Homo sapiens; how it was run: as §2
[8] = Half-life was determined for the compound in heat inactivated cell extracts; stable; format: ADME
[9] = Half-life was determined for the compound in cell extracts (CE); format: ADME
How it was run: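 Total CEM-SS cell extracts, 37 °C, phosphotriester at 50 µM initial concentration. Samples analysed by on-line ISRP-cleaning HPLC (C18, acetonitrile gradient in 20 mM triethylammonium acetate pH 6.9, 267 nm). Products identified by HPLC-ESI-MS and/or co-injection. Relative amounts taken from peak areas. Half-lives derived from pseudo-first-order rate constants fitted by mono- or polyexponential regression.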

[10] = Half-life was determined for the compound in cell extracts pre-incubated with EDTA; stable; format: ADME
[11] = Half-life was determined for the compound in cell extracts pre-incubated with EDTA; format: ADME

SMILES	EC50 (MT4 [1]) [µM]	CC50 (CEM-SS [2]) [µM]	CC50 (CCRF-CEM [3]) [µM]	EC50 (CEM-SS [4]) [µM]	logD [5]	EC50 (CCRF-CEM [6]) [µM]	CC50 (MT4 [7]) [µM]	T1/2 [8]	half-life [9] [h]	T1/2 [10]	half-life [11] [h]
Cc1cn([C@H]2C[C@H](N=[N+]=[N-])[C@@H](COP(=O)(OCCSC(=O)C(C)(C)C)Oc3ccc(C[C@H]4COC(C)(C)N4C(=O)OC(C)(C)C)cc3)O2)c(=O)[nH]c1=O (stereo not given in full)	0.098	> 10	> 10	0.031	3.7	9	> 10				
Cc1cn([C@H]2C[C@H](N=[N+]=[N-])[C@@H](COP(=O)(OCCSC(=O)C(C)(C)C)Oc3ccc(C[C@H](N)C(N)=O)cc3)O2)c(=O)[nH]c1=O (stereo not given in full)	0.016	> 10	> 10	0.002	1.27	4	> 10				
Cc1cn([C@H]2C[C@H](N=[N+]=[N-])[C@@H](CO)O2)c(=O)[nH]c1=O [ZIDOVUDINE]		> 100	> 100	0.003	0.06	> 100	> 100				
Cc1cn([C@H]2C[C@H](N=[N+]=[N-])[C@@H](COP(=O)(O)Oc3ccc(C[C@H](N)CO)cc3)O2)c(=O)[nH]c1=O.Cl								stable	68	stable	
Cc1cn([C@H]2C[C@H](N=[N+]=[N-])[C@@H](COP(=O)(OCCSC(=O)C(C)(C)C)Oc3ccc(C[C@H](NC(=O)OC(C)(C)C)C(=O)N(C(=O)OC(C)(C)C)C(=O)OC(C)(C)C)cc3)O2)c(=O)[nH]c1=O (stereo not given in full)	0.034	> 10	> 10	0.049	5	4	> 10				
Cc1cn([C@H]2C[C@H](N=[N+]=[N-])[C@@H](COP(=O)(O)Oc3ccc(C[C@H](N)C(=O)O)cc3)O2)c(=O)[nH]c1=O.Cl								stable	12.8	stable	
CC(=O)N[C@@H](Cc1ccc(OP(=O)(O)OC[C@H]2O[C@@H](n3cc(C)c(=O)[nH]c3=O)C[C@@H]2N=[N+]=[N-])cc1)C(N)=O.Cl								stable	19.3		166
Cc1cn([C@H]2C[C@H](N=[N+]=[N-])[C@@H](COP(=O)(OCCSC(=O)C(C)(C)C)Oc3ccc(C[C@H](N)C(=O)O)cc3)O2)c(=O)[nH]c1=O (stereo not given in full)	0.075	> 100	> 100	0.006	0.25	29	> 10				
CC(=O)N[C@@H](Cc1ccc(OP(=O)(OCCSC(=O)C(C)(C)C)OC[C@H]2O[C@@H](n3cc(C)c(=O)[nH]c3=O)C[C@@H]2N=[N+]=[N-])cc1)C(N)=O (stereo not given in full)	0.066	> 10	> 10	0.082	1.52	8	> 10				
CC(=O)N(C(=O)OC(C)(C)C)[C@@H](Cc1ccc(OP(=O)(OCCSC(=O)C(C)(C)C)OC[C@H]2O[C@@H](n3cc(C)c(=O)[nH]c3=O)C[C@@H]2N=[N+]=[N-])cc1)C(=O)N(C(=O)OC(C)(C)C)C(=O)OC(C)(C)C (stereo not given in full)	0.032	> 10	> 10	0.015	5.8	6	> 10				
Cc1cn([C@H]2C[C@H](N=[N+]=[N-])[C@@H](COP(=O)(OCCSC(=O)C(C)(C)C)Oc3ccc(C[C@@H](CO)NC(=O)OC(C)(C)C)cc3)O2)c(=O)[nH]c1=O (stereo not given in full)	0.044		> 10	0.017	2.5	4	> 10				
Cc1cn([C@H]2C[C@H](N=[N+]=[N-])[C@@H](COP(=O)(OCCSC(=O)C(C)(C)C)Oc3ccc(C[C@H](N)CO)cc3)O2)c(=O)[nH]c1=O (stereo not given in full)	0.018	> 100	> 100	0.007	0.64	7	> 100				
